Measured values as given in PMC12239073 (Molecular Pharmaceutics, 2025).

Legend:
[1] = pH of saturated solutions in biorelevant media; type: physicochemical; conditions: 24 h, 37 °C, pH probe; for pH of saturated solution in FaSSGF: excess solid in FaSSGF, initial pH 1.6; for pH of saturated solution in FaSSGF / pH of saturated solution in FaSSIF / pH of saturated solution in FeSSIF: 350 rpm, n = 3; for pH of saturated solution in FaSSIF: excess solid in FaSSIF, initial pH 6.5; for pH of saturated solution in FeSSIF: excess solid in FeSSIF, initial pH 5.0
Method in brief: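 Excess solid was added separately to 1 mL of each medium: FaSSIF (pH 6.5; NaTC 3 mM, lecithin 0.75 mM), FeSSIF (pH 5.0; 15 mM, 3.75 mM), FaSSGF (pH 1.6; 0.08 mM, 0.02 mM), or blank versions without NaTC and lecithin. Samples were shaken at 350 rpm for 24 h at 37 °C, then read with a pH probe. Triplicate; mean ± standard deviation, n = 3.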

Saturation = type: physicochemical; conditions: 24 h, 37 °C, in words; for saturation solubility in gastric media, rank among the media: FaSSGF and blank FaSSGF, pH 1.6
[2] = approximate, from the literature; ref not given; cited from earlier work

Molecule: insulin: recombinant human insulin procured from Merck KGaA, used as model peptide
- pH of media in the presence of excess material, all media investigated ([1]; FaSSIF, FeSSIF, FaSSGF and blank equivalents): did not appear to impact media pH
- saturation solubility in gastric media, rank among the media (Saturation): highest solubility

Molecule: O=C([O-])CCCCCCCNC(=O)c1ccccc1O.[Na+] [SNAC, salcaprozate sodium]
- pKa [2]: approximately 5
- pH of saturated solution in FaSSGF [1]: 7.6
- pH of saturated solution in FaSSIF [1]: 7.9
- pH of saturated solution in FeSSIF [1]: 7.7
- saturation solubility in gastric media, rank among the media (Saturation): lowest
- saturation solubility in FaSSIF, rank among the media (Saturation; FaSSIF, pH 6.5): highest

Molecule: CCCCCCCCCC(=O)[O-].[Na+] [C10, sodium caprate]
- pKa [2]: approximately 5
- pH of saturated solution in FaSSGF [1]: 9.2
- pH of saturated solution in FaSSIF [1]: 9.0
- pH of saturated solution in FeSSIF [1]: 8.8
